This is an account of results in ChEMBL document CHEMBL4428042, “Discovery and Characterization of a Class of Pyrazole Inhibitors of Bacterial Undecaprenyl Pyrophosphate Synthase” (J Med Chem, 2016).

Values after ≈ are worked out from the molar mass of the structure shown. Active and inactive are the calls of the source. The rule behind the calls is not given here.

Data set [1] deals with Haemophilus influenzae. As to the kind of experiment: Antibacterial activity against Haemophilus influenzae H128 incubated for 18 to 24 hrs by broth microdilution method. Type of data set: functional. Background: Broth dilution looks for growth in wells or tubes with falling amounts of substance.
Data set [2] deals with Haemophilus influenzae. As to the kind of experiment: Antibacterial activity against Haemophilus influenzae H128 deficient in AcrA incubated for 18 to 24 hrs by broth microdilution method. Type of data set: functional.
Data set [3] relates to Acinetobacter baumannii. Nature of the data set: Antibacterial activity against Acinetobacter baumannii ACM1010 incubated for 18 to 24 hrs by broth microdilution method. Type of data set: functional.
The test system of data set [4] is Escherichia coli. Nature of the data set: Antibacterial activity against Escherichia coli 120 deficient in AcrAB incubated for 18 to 24 hrs by broth microdilution method. Type of data set: functional.
The subject of data set [5] is Staphylococcus aureus. Nature of the data set: Antibacterial activity against Staphylococcus aureus WCUH29 incubated for 18 to 24 hrs by broth microdilution method. Type of data set: functional.
Data set [6] has as its system Klebsiella pneumoniae. As to the kind of experiment: Antibacterial activity against Klebsiella pneumoniae 1161486a deficient in tolC incubated for 18 to 24 hrs by broth microdilution method. Type of data set: functional.
In data set [7] the test system is Pseudomonas aeruginosa. As to the kind of experiment: Antibacterial activity against Pseudomonas aeruginosa PAO322 deficient in MexA/B/C/D/E/F incubated for 18 to 24 hrs by broth microdilution method. Type of data set: functional.
The subject of data set [8] is Streptococcus pneumoniae. As to the kind of experiment: Antibacterial activity against Streptococcus pneumoniae Ery2 incubated for 18 to 24 hrs by broth microdilution method. Type of data set: functional.
The test system of data set [9] is Streptococcus pneumoniae. As to the kind of experiment: Antibacterial activity against Streptococcus pneumoniae 1629 incubated for 18 to 24 hrs by broth microdilution method. Type of data set: functional.
Data set [10] deals with Moraxella catarrhalis. Nature of the data set: Antibacterial activity against Moraxella catarrhalis 1502 incubated for 18 to 24 hrs by broth microdilution method. Type of data set: functional.
Data set [11] deals with Streptococcus pyogenes. As to the kind of experiment: Antibacterial activity against Streptococcus pyogenes 1307006P incubated for 18 to 24 hrs by broth microdilution method. Type of data set: functional.
For data set [12], the system named is Staphylococcus aureus. Nature of the data set: Antibacterial activity against Staphylococcus aureus OXFORD incubated for 18 to 24 hrs by broth microdilution method. Type of data set: functional.
Data set [13] concerns the target T1, Ditrans,polycis-undecaprenyl-diphosphate synthase ((2E,6E)-farnesyl-diphosphate specific) (Pseudomonas aeruginosa (strain ATCC 15692 / DSM 22644 / CIP 104116 / JCM14847 / LMG 12228 / 1C / PRS 101 / PAO1), UniProt Q9HXY2).
T1 sequence (Q9HXY2 whole entry): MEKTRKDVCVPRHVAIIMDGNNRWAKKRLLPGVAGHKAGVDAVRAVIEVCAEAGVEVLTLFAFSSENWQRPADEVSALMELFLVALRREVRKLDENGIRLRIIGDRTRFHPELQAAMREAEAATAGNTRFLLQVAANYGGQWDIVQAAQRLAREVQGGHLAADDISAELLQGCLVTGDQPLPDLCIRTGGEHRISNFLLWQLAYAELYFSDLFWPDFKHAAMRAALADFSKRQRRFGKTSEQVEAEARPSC
As to the kind of experiment: Inhibition of hexa-histidine tagged Pseudomonas aeruginosa UppS expressed in Escherichia coli assessed as reduction in IPP condensation to growing prenyl chain by measuring pyrophosphate production incubated for 30 mins.

Data set [14] concerns Staphylococcus aureus. As to the kind of experiment: Binding affinity to N-terminal FLAG-tagged and C-terminal SBP-tagged Staphylococcus aureus recombination UppS assessed change in melting temperature at 10 uM by SYPRO Orange based assay.
Data set [15] concerns Staphylococcus aureus. Nature of the data set: Antibacterial activity against Staphylococcus aureus RN4220 transfected with pYH4-UppS in absence of anhydrotetracycline incubated for 18 to 24 hrs by broth microdilution method. Type of data set: functional.
The test system of data set [16] is Staphylococcus aureus. As to the kind of experiment: Binding affinity to N-terminal FLAG-tagged and C-terminal SBP-tagged Staphylococcus aureus recombinant UppS expressed in Escherichia coli by affinity selection based ELT screen assay.
Data set [17] deals with Staphylococcus aureus. Nature of the data set: Antibacterial activity against Staphylococcus aureus RN4220 transfected with pYH4 in absence of anhydrotetracycline incubated for 18 to 24 hrs by broth microdilution method. Type of data set: functional.
Data set [18] addresses T2, Ditrans,polycis-undecaprenyl-diphosphate synthase ((2E,6E)-farnesyl-diphosphate specific) (Klebsiella pneumoniae, UniProt A0A080SPQ8).
T2 sequence (A0A080SPQ8 whole entry): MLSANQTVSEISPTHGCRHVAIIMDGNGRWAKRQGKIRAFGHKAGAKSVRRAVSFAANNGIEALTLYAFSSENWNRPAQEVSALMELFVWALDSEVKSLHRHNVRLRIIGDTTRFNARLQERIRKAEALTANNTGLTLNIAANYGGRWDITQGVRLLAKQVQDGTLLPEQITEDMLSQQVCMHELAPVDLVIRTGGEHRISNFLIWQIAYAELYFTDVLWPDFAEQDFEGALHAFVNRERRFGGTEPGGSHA
As to the kind of experiment: Inhibition of hexa-histidine tagged Klebsiella pneumoniae UppS expressed in Escherichia coli assessed as reduction in IPP condensation to growing prenyl chain by measuring pyrophosphate production.

Data set [19] can be described thus: Inhibition of N-terminal FLAG-tagged and C-terminal SBP-tagged Staphylococcus aureus recombination UppS assessed as reduction in IPP condensation to growing prenyl chain by measuring pyrophosphate production incubated for 30 mins.
Data set [20] concerns Staphylococcus aureus. Nature of the data set: Antibacterial activity against Staphylococcus aureus RN4220 transfected with pYH4 in presence of anhydrotetracycline incubated for 18 to 24 hrs by broth microdilution method. Type of data set: functional.
Data set [21] deals with T3, Ditrans,polycis-undecaprenyl-diphosphate synthase ((2E,6E)-farnesyl-diphosphate specific) (Acinetobacter baumannii, UniProt V5VCK8).
T3 sequence (V5VCK8 whole entry): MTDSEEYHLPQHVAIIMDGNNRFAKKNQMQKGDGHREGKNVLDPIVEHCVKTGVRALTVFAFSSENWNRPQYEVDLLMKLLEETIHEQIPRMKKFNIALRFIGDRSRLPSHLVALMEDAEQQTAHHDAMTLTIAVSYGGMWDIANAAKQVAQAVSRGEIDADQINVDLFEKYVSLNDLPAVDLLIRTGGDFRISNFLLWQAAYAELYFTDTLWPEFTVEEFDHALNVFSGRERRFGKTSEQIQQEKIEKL
As to the kind of experiment: Inhibition of hexa-histidine tagged Acinetobacter baumannii UppS expressed in Escherichia coli assessed as reduction in IPP condensation to growing prenyl chain by measuring pyrophosphate production.

Data set [22] concerns Staphylococcus aureus. Nature of the data set: Antibacterial activity against Staphylococcus aureus RN4220 transfected with pYH4-UppS in presence of anhydrotetracycline incubated for 18 to 24 hrs by broth microdilution method. Type of data set: functional. The procedure, abridged:
(§1)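 S. aureus strain carrying an inducible uppS over-expression plasmid, with anhydrotetracycline inducer at 0.1 µg/mL. MIC was compared with the un-induced system and with a plasmid vector control strain.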

A short description of data set [23]: Cytotoxicity against mouse L5178Y TK+/- suspension cells incubated for 72 hrs by Cell-titer-Glo reagent based assay. The following applies: read-out: TC50.
Data set [24] concerns Staphylococcus aureus. As to the kind of experiment: Resistance index, ratio of MIC for antibacterial activity against Staphylococcus aureus RN4220 transfected with pYH4-UppS in presence of anhydrotetracycline to MIC for antibacterial activity against Staphylococcus aureus RN4220 transfected with pYH4-UppS in absence of anhydrotetracycline. Type of data set: functional. The procedure, abridged: as §1

The subject of data set [25] is Staphylococcus aureus. As to the kind of experiment: Antibacterial activity against Staphylococcus aureus RN4220 expressing UppS F148L mutant incubated for 18 to 24 hrs by broth microdilution method. Type of data set: functional. The procedure, abridged: (§2)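 S. aureus resistant mutants were isolated from the wild-type laboratory strain in the presence of the pyrazole UppS inhibitor and then tested for MIC.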

Data set [26] concerns Staphylococcus aureus. As to the kind of experiment: Antibacterial activity against Staphylococcus aureus RN4220 expressing wild type UppS incubated for 18 to 24 hrs by broth microdilution method. Type of data set: functional.
Data set [27] relates to Staphylococcus aureus. As to the kind of experiment: Antibacterial activity against Staphylococcus aureus RN4220 expressing UppS F103L mutant incubated for 18 to 24 hrs by broth microdilution method. Type of data set: functional. Summed up: as §2

As to `O=C(O)c1cn(C2CC2)c2cc(N3CCNCC3)c(F)cc2c1=O` [CIPROFLOXACIN], the MIC is ≤ 0.008 µg/mL in data set [1]; ≤ 0.008 µg/mL in [2]; > 8 µg/mL in data set [3]; ≤ 0.008 µg/mL in [4]; 0.5 µg/mL (≈ 1.51 µM) in data set [5]; ≤ 0.008 µg/mL in data set [6]. Further, the MIC was ≤ 0.008 µg/mL in data set [7]; 2 µg/mL (≈ 6.04 µM) in data set [8]; 0.25 µg/mL (≈ 0.754 µM) in [9]; 0.03 µg/mL (≈ 0.0905 µM) in data set [10]; 0.5 µg/mL (≈ 1.51 µM) in data set [11].

With `C[C@@H](O)[C@H]1C(=O)N2C(C(=O)O)=C(S[C@@H]3CN[C@H](C(=O)N(C)C)C3)[C@H](C)[C@H]12` [MEROPENEM], the MIC was found to be 0.125 µg/mL (≈ 0.326 µM) in [1]; 0.125 µg/mL (≈ 0.326 µM) in data set [2]; 0.5 µg/mL (≈ 1.3 µM) in data set [3]; 0.03 µg/mL (≈ 0.0782 µM) in data set [4]; 2 µg/mL (≈ 5.22 µM) in data set [5]; 0.03 µg/mL (≈ 0.0782 µM) in data set [6]. In addition, the MIC in [7] was 0.5 µg/mL (≈ 1.3 µM); in data set [8] it was 0.016 µg/mL (≈ 0.0417 µM); in [9], 0.016 µg/mL (≈ 0.0417 µM); in data set [12], 0.125 µg/mL (≈ 0.326 µM); in data set [10], ≤ 0.008 µg/mL; in [11], ≤ 0.008 µg/mL.

For `Cc1ccc(-c2c(C(=O)N(CCC(N)=O)Cc3ccc(OC(C)C)cc3)cnn2Cc2ccccc2)cc1`, the MIC in data set [1] is > 128 µg/mL; in [15] it was 128 µg/mL (≈ 251 µM); in data set [2], 32 µg/mL (≈ 62.7 µM); in [3], > 128 µg/mL; in [4] it was > 128 µg/mL; in data set [5], 32 to 64 µg/mL (≈ 62.7 to 125 µM). The MIC is > 128 µg/mL in data set [6]; > 128 µg/mL in [7]; 128 µg/mL (≈ 251 µM) in [8]; 128 µg/mL (≈ 251 µM) in data set [9]; 32 to 64 µg/mL (≈ 62.7 to 125 µM) in [12]; 64 µg/mL (≈ 125 µM) in data set [17]. For the same compound, the MIC is 32 µg/mL (≈ 62.7 µM) in data set [10], 32 µg/mL in data set [20], > 128 µg/mL in data set [22] and 128 µg/mL (≈ 251 µM) in data set [11]. The IC50 (as a rule, the concentration needed to halve the response being measured) in [13] was > 100 µM; in [18], > 100 µM; in [19], 0.97 µM; in [21] it was > 100 µM. The ΔTm – broadly, the shift of the melting midpoint relative to a reference – in [14] was 11 °C. The result in [16] was Active. Besides, in data set [23], the CC50 at 72 h was 100 µM.

For `CC(C)Oc1ccc(CN(CCC(N)=O)C(=O)c2cnn(Cc3ccccc3)c2-c2ccc3sccc3c2)cc1`, the MIC in data set [1] is > 128 µg/mL; in [15] it was 32 µg/mL (≈ 57.9 µM); in data set [2], 8 to 16 µg/mL (≈ 14.5 to 28.9 µM); in data set [3] it was > 128 µg/mL; in data set [4] it was > 128 µg/mL; in data set [5], 4 to 8 µg/mL (≈ 7.24 to 14.5 µM). For the same compound, the MIC is > 128 µg/mL in data set [6]; > 128 µg/mL in data set [7]; 32 to 64 µg/mL (≈ 57.9 to 116 µM) in [8]; 32 to 64 µg/mL (≈ 57.9 to 116 µM) in data set [9]; 8 µg/mL (≈ 14.5 µM) in [12]; 8 µg/mL (≈ 14.5 µM) in data set [17]. The MIC was 8 to 16 µg/mL (≈ 14.5 to 28.9 µM) in data set [10]; 64 µg/mL (≈ 116 µM) in data set [25]; 8 µg/mL in data set [20]; 8 µg/mL (≈ 14.5 µM) in [26]; 64 µg/mL in data set [22]; 64 µg/mL (≈ 116 µM) in data set [27]. In data set [11], this compound registered an MIC of 64 µg/mL (≈ 116 µM). The IC50 in [13] is > 100 µM; in [18], > 100 µM; in data set [19], 0.19 µM; in data set [21], > 100 µM. Further, the ΔTm in data set [14] was 8 °C. In data set [24], the Ratio was found to be 2. In [16], the outcome was Active. In data set [23], the CC50 at 72 h amounted to 25 µM.
